Published values from different studies.
Lines come from different studies, so protocols differ.
Target: Calcium/calmodulin-dependent protein kinase type II subunit gamma (CAMK2G, Homo sapiens, UniProt Q13555)

For `COc1ccc2cc(OCC3(C(=O)O)CN(C(=O)c4ccc(F)cc4)C3)ccc2c1`, the remaining binding was 100% (cell-free assay, competition with immobilised ligand; 1 µM).
The remaining signal of `N#CCCc1ccc2c(c1)-c1[nH]c3ccc([N+](=O)[O-])cc3c1CC(=O)N2` is reported as 66% (cell-free assay; 0.5 µM).
With `CC(C)(C)c1nc(-c2cccc(NS(=O)(=O)c3c(F)cccc3F)c2F)c(-c2ccnc(N)n2)s1` the remaining activity was 102% (enzyme activity, inhibitor, radiometric; 1 µM).
`CC(C)(O)[C@H]1CC[C@H](Nc2ccc3ncc(-c4cccc(C(F)(F)F)c4)n3n2)CC1` gave a remaining activity of 95.1% (enzyme activity, inhibitor; 1 µM).
`CS(=O)(=O)c1cc(C2(NC(=O)c3cncc4c3cnn4-c3ccc(F)cc3)CC2)ccn1` has a remaining binding of 72% (cell-free assay, competition with immobilised ligand; 1 µM).
The remaining activity of `CCN(CC)c1ccc(C2=NNC(=O)CC2C)cc1[N+](=O)[O-]` (centres unmarked) is reported as 119% (enzyme activity, inhibitor; 10 µM).
`COc1cc(-c2cc(-c3ccc(N4CCNCC4)cc3)cnc2C)cc(OC)c1OC` gave an inhibition of 1% (enzyme activity, inhibitor; 0.1 µM).
The remaining signal of `CS(=O)(=O)CCNCc1ccc(-c2ccc3ncnc(Nc4ccc(OCc5cccc(F)c5)c(Cl)c4)c3c2)o1` is reported as 111% (cell-free assay; 0.5 µM).
The remaining activity of `O=C(Nc1cnn(-c2csc(C(=O)NC3COC3)c2)c1)Nc1c(F)cccc1Cl` is reported as 90.1% (enzyme activity, inhibitor; 5 µM).
The remaining binding of `CNCc1ccccc1-c1csc([C@H](C)Nc2nc(C)nc3cc(OC)c(OC)cc23)c1` is reported as 90% (cell-free assay, competition with immobilised ligand; 1 µM).
For `CC(C)c1ccc(NC(=O)c2cccs2)c(-c2nc3ccccc3[nH]c2=O)c1`, the activity vs control was 100% (enzyme activity, inhibitor; 1 µM).
`O=c1nc(-c2ccccn2)sc2ccccc12` gave a remaining binding of 96% (binding, competition with immobilised ligand; 1 µM).
`Cc1ccc(C(=O)NCc2ccsc2)cc1C#Cc1cn(C(C)C)c2ncnc(N)c12` gave an activity vs control of 101% (enzyme activity, inhibitor; 1 µM).
The activity vs control of `Cc1cc(NC(=O)c2cccc3cc(-c4cccc5[nH]nc(N)c45)ccc23)ccc1F` is reported as 106% (enzyme activity, inhibitor; 0.1 µM).
With `CNC(=O)Nc1ccc2c(c1)CC[C@@]21OC(=O)N(CC(=O)N(Cc2ccc(F)cc2)[C@@H](C)C(F)(F)F)C1=O` the remaining binding was 76% (cell-free assay, competition with immobilised ligand; 1 µM).
With `C#Cc1cccc(Nc2ncnc3cc(OCCOC)c(OCCOC)cc23)c1` the remaining signal was 115% (cell-free assay; 0.5 µM).
`O=C(Nc1nccs1)C(c1cc(F)ccc1O)N1Cc2ccccc2C1=O` (centres unmarked) gave an inhibition of 9% (enzyme activity, inhibitor; 1 µM).
The remaining signal of `Cc1ccc(C(=O)Nc2ccc(CN3CCN(C)CC3)c(C(F)(F)F)c2)cc1C#Cc1cnc2cccnn12` is reported as 98% (cell-free assay; 23.5 nM).
With `Cc1nc(Cc2cccc(C(F)(F)F)c2)sc1-c1ccc(C(N)=O)nc1` the remaining binding was 93% (cell-free assay, competition with immobilised ligand; 1 µM).
`CNC(=O)c1cc(Oc2ccc(NC(=O)Nc3ccc(Cl)c(C(F)(F)F)c3)cc2)ccn1` gave an inhibition of 78% (cell-free assay; 10 µM).
